Measured values: ChEMBL document CHEMBL4043182, “On the synthesis of quinone-based BODIPY hybrids: New insights on antitumor activity and mechanism of action in cancer cells” (Bioorg Med Chem Lett, 2017)

Tests used:
[1] = system: SF-295; assay: Cytotoxicity against human SF295 cells after 24 hrs in absence of GSH-OEt by MTT assay; type: functional, cell-based; conditions: SF-295, 24 h
Procedure, shortened: (§1)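 24 h MTT exposure (0.04–40.92 µM in 0.1% DMSO), with or without co-treatment with GSH ethyl ester (15 mM) to gauge the ROS contribution. MTT was 0.5 mg/mL for 3 h, with formazan dissolved in DMSO and absorbance at 595 nm expressed as % of control. Triplicate, repeated at least three times.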

[2] = system: MDA-MB-435; assay: Antiproliferative activity against human MDA-MB-435 cells after 72 hrs by MTT assay; type: functional, cell-based; conditions: MDA-MB-435, 72 h
Procedure, shortened: (§2)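 MTT reduction: cancer lines plated at 0.7×10^5 to 0.3×10^6 cells/well, V79 and L929 fibroblasts at 0.5×10^5 cells/well. Compounds in DMSO (0.1%) were given for 24 h at 0.04–40.92 µM or 72 h at 0.04–8.19 µM. Fresh medium with 0.5 mg/mL MTT was added for 3 h, then formazan was dissolved in DMSO and read at 595 nm as % of control. IC50 came from nonlinear regression with 95% CI. Doxorubicin (0.001–1.06 µM) was the positive control. Triplicate, ≥3 repeats.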

[3] = system: L929; assay: Antiproliferative activity against mouse L929 cells after 72 hrs by MTT assay; type: cell-based; conditions: L929, 72 h; procedure, shortened: as §2
[4] = system: HCT-116; assay: Cytotoxicity against human HCT116 cells after 24 hrs in presence of GSH-OEt by MTT assay; type: functional, cell-based; conditions: HCT-116, 24 h; procedure, shortened: as §1
[5] = system: SF-295; assay: Cytotoxicity against human SF295 cells after 24 hrs in presence of GSH-OEt by MTT assay; type: functional, cell-based; conditions: SF-295, 24 h; procedure, shortened: as §1
[6] = system: PC-3; assay: Cytotoxicity against human PC3 cells after 24 hrs in presence of GSH-OEt by MTT assay; type: functional, cell-based; conditions: PC-3, 24 h; procedure, shortened: as §1
[7] = system: SF-295; assay: Antiproliferative activity against human SF295 cells after 72 hrs by MTT assay; type: functional, cell-based; conditions: SF-295, 72 h; procedure, shortened: as §2
[8] = system: PC-3; assay: Cytotoxicity against human PC3 cells after 24 hrs in absence of GSH-OEt by MTT assay; type: functional, cell-based; conditions: PC-3, 24 h; procedure, shortened: as §1
[9] = system: V79; assay: Antiproliferative activity against chinese hamster V79 cells after 72 hrs by MTT assay; type: cell-based; conditions: Cricetulus griseus, V79, 72 h; procedure, shortened: as §2
[10] = system: HCT-116; assay: Cytotoxicity against human HCT116 cells after 24 hrs in absence of GSH-OEt by MTT assay; type: functional, cell-based; conditions: HCT-116, 24 h; procedure, shortened: as §1
[11] = system: HCT-116; assay: Antiproliferative activity against human HCT116 cells after 72 hrs by MTT assay; type: functional, cell-based; conditions: HCT-116, 72 h; procedure, shortened: as §2
[12] = system: L929; assay: Cytotoxicity against mouse L929 cells after 24 hrs in absence of GSH-OEt by MTT assay; type: cell-based; conditions: L929, 24 h; procedure, shortened: as §1
[13] = system: L929; assay: Cytotoxicity against mouse L929 cells after 24 hrs in presence of GSH-OEt by MTT assay; type: cell-based; conditions: L929, 24 h; procedure, shortened: as §1
[14] = system: PC-3; assay: Antiproliferative activity against human PC3 cells after 72 hrs by MTT assay; type: functional, cell-based; conditions: PC-3, 72 h; procedure, shortened: as §2
[15] = system: SW-620; assay: Antiproliferative activity against human SW620 cells after 72 hrs by MTT assay; type: functional, cell-based; conditions: SW-620, 72 h; procedure, shortened: as §2

IC50 [2] [µM]	IC50 [11] [µM]	IC50 [14] [µM]	IC50 [15] [µM]	SMILES	IC50 [1] [µM]	IC50 [3] [µM]	IC50 [4] [µM]	IC50 [5] [µM]	IC50 [6] [µM]	IC50 [7] [µM]	IC50 [8] [µM]	IC50 [9] [µM]	IC50 [10] [µM]	IC50 [12] [µM]	IC50 [13] [µM]
> 8.19	> 8.19	> 8.19	> 8.19	O=C1C2=C(OC(Cn3cc(CNc4ccc5n4[B-](F)(F)[N+]4=C(Cl)C=CC4=C5c4ccccc4)nn3)C2)C(=O)c2ccccc21 (stereo not given)	> 40	> 8.19	> 40	> 40	> 40	> 8.19	> 40	> 8.19	> 40	> 40	> 40
> 8.1	> 8.1	> 8.1	> 8.1	CC1(C)OC2=C(C(=O)c3ccccc3C2=O)C1n1cc(CNC2=[N+]3C(=C(c4ccccc4)c4ccc(Cl)n4[B-]3(F)F)C=C2)nn1 (stereo not given)	> 40	> 8.1	> 40	> 40	> 40	> 8.1	> 40	> 8.1	> 40	> 40	> 40
